The values below come from ChEMBL document CHEMBL1131138, “A novel class of orally active non-peptide bradykinin B2 receptor antagonists. 3. Discovering bioisosteres of the imidazo[1,2-a] pyridine moiety” (J Med Chem, 1998).

Test [1] concerns the target T1, B2 bradykinin receptor (Homo sapiens, UniProt P30411).
T1 sequence (P30411 whole entry): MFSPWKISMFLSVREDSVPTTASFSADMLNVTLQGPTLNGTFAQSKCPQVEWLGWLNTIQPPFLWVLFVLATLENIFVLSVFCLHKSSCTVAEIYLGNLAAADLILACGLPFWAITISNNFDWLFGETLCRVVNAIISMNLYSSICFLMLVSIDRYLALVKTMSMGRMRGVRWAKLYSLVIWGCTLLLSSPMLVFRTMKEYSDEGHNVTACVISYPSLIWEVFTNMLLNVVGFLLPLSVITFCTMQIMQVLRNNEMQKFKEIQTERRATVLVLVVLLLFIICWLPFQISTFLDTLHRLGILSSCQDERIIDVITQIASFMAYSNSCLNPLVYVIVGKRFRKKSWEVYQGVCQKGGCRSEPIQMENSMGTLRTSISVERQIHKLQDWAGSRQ
Nature of the test: Inhibition specific binding of [3H]BK (1.0 nM) to human Bradykinin receptor B2 which was expressed in CHO (Chinese hamster ovary) cells by 50%. The test is classed as cell-based. The procedure, abridged:
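CHO (dhfr−) cells stably expressing human B2 receptor, seeded at 3.0 × 10^4 cells/well and cultured 1 day. Whole cells incubated with 1.0 nM [3H]BK plus compound for 2 h at 4 °C in HEPES/N-methyl-D-glucamine buffer pH 7.2 with bacitracin, enalaprilat and BSA. Washed, solubilized in SDS/NaOH and counted. Nonspecific binding with 1 μM BK; DMSO below 3%; three experiments.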

For test [2], the target named is T2, B2 bradykinin receptor (Cavia porcellus, UniProt O70526).
T2 sequence (O70526 whole entry): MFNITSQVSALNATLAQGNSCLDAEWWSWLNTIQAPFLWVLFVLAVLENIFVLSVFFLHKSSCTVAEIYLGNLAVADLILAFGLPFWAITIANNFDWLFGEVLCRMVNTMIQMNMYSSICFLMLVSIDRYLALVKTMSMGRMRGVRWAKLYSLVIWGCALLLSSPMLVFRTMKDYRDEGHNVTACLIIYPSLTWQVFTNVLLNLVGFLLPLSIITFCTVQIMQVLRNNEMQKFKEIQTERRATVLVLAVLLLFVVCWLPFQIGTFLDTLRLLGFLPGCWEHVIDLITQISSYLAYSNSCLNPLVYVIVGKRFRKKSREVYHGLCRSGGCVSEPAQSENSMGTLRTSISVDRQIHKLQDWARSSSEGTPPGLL
Nature of the test: Concentration required to inhibit specific binding of [ 3H]BK (0.06 nM) to Bradykinin receptor B2 in guinea pig ileum membrane preparations by 50%. Format: cell membranes. The procedure, abridged: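 Ileal membranes from male Hartley guinea pigs (0.2 mg protein/mL) in TES buffer pH 6.8 with phenanthroline, bacitracin, DTT, captopril and BSA. Incubated with 0.06 nM [3H]BK plus compound for 60 min at room temperature, then filtered through GF/B and counted by scintillation.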

For test [3], the system named is Cavia porcellus. Nature of the test: Compound tested in vivo for inhibition of Bradykinin induced Bronchoconstriction in anaesthetized guinea pig at 1 mg/kg, po. Format: functional. The procedure, abridged: (§1)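 Male Hartley guinea pigs (470–750 g), fasted overnight, anesthetized with ip pentobarbital (30 mg/kg) and ventilated at 10 mL/kg, 60 breaths/min. Given alcuronium (0.5 mg/kg iv) and propranolol (10 mg/kg sc). BK 5 μg/kg iv, with bronchoconstriction read as peak pulmonary insufflation pressure (modified Konzett–Rössler).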

Test [4] has as its target T1, B2 bradykinin receptor. The test is described as follows: Concentration required to inhibit specific binding of [3H]BK (1.2 nM) to A-431 cells (human epidermoid carcinoma) which express Bradykinin receptor B2 by 50%. The test is classed as cell-based.
Test [5] has as its system Cavia porcellus. The test is described as follows: In vivo inhibition of Bradykinin induced Bronchoconstriction in anaesthetized guinea pig following 1 mg/kg p.o. The test is classed as functional. The note with it: route oral. The procedure, abridged:
as §1

In test [6] the test system is Cavia porcellus. Nature of the test: Inhibition of Bradykinin induced Bronchoconstriction in anaesthetized guinea pig at 0.32mg/kg, po. Format: functional. The procedure, abridged:
as §1

Molecules are shown by their SMILES.

Consider `CNC(=O)c1ccc(/C=C/C(=O)NCC(=O)N(C)c2ccc(C)c(COc3cccc4c3nc(OC)n4C)c2C)cc1`, for which the values for the concentration for half-maximal inhibition (IC50) at B2 bradykinin receptor [1] and at B2 bradykinin receptor [2] were 7.2 nM and 1.6 nM, respectively. In the test on Cavia porcellus [3], this molecule came in with an inhibition in vivo at 1 mg/kg of 59.7%.
For the molecule `CNC(=O)c1ccc(/C=C/C(=O)NCC(=O)N(C)c2ccc(Cl)c(COc3cccc4ccc(C)nc34)c2Cl)cc1`, the IC50 on B2 bradykinin receptor [4] came to 1.3 nM; at B2 bradykinin receptor [1] it was 1.1 nM; on B2 bradykinin receptor [2] it was 0.51 nM. The inhibition in vivo at 1 mg/kg in the test with Cavia porcellus [5] is 81.9%. Besides, testing at 0.32 mg/kg in the test with Cavia porcellus [6] gave an inhibition in vivo of 67.4%.
Consider `CCc1nc2c(OCc3c(Cl)ccc(N(C)C(=O)CNC(=O)/C=C/c4ccc(C(=O)NC)cc4)c3Cl)cccc2n1C`, for which the half-maximal inhibitory concentration (IC50) at B2 bradykinin receptor [1] worked out at 22 nM; on B2 bradykinin receptor [2], 8.7 nM. In the test on Cavia porcellus [3], this molecule had an inhibition in vivo at 1 mg/kg of 31.7%.
Turning to `CC(=O)Nc1ccc(/C=C/C(=O)NCC(=O)N(C)c2ccc(Cl)c(COc3cccc4ncc(C)nc34)c2Cl)cc1`, the IC50 on B2 bradykinin receptor [1] amounted to 2.5 nM; at B2 bradykinin receptor [2], 2.4 nM. The molecule further returned an inhibition in vivo at 1 mg/kg with Cavia porcellus [3] of 28.6%.
The corresponding values for `CNC(=O)c1ccc(/C=C/C(=O)NCC(=O)N(C)c2ccc(Cl)c(COc3cccc4c3nc(OC)n4C)c2Cl)cc1` are 2.2 nM, 0.83 nM and 21.7%.
